# Laboratory results taken from ChEMBL document CHEMBL1144782, “Isoindolo[2,1-a]quinoxaline derivatives, novel potent antitumor agents with dual inhibition of tubulin polymerization and topoisomerase I” (2008).
# Values joined by “and” are separate entries in the source; they are usually repeats but may differ in a detail not shown here. Equal values may be shown once. Active and inactive are the calls of the source. The calls are words filed in the database; no cut-off is given here.
# Experiments:
# MCF7 = assay: Cell viability against human MCF7 cells at 10 uM; format: functional
# NCI-H460 = assay: Cell viability against human NCI-H460 cells at 10 uM; format: functional
# NCI/ADR-RES = assay: Antitumor activity against human NCI/ADR-RES cells; format: functional; details: for TGI: read-out: pTGI (converted)
# How it was run: (§1)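 Run by the NCI in its in vitro disease-oriented screen of about 60 human tumour cell lines. For each line it reports pGI50 (50% net growth inhibition), pTGI (total growth inhibition) and pLC50 (50% net cell death), each as –log molar concentration. Where an effect was not reached within the tested range, the highest tested concentration was used.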
# HCT-15 = assay: Antitumor activity against human HCT15 cells; format: functional; details: for CC50: read-out: Log LC50 (the source's name) (converted); for TGI: read-out: pTGI (converted); how it was run: as §1
# U-251 = assay: Antitumor activity against human U251 cells; format: functional; details: for CC50: read-out: Log LC50 (the source's name) (converted); for TGI: read-out: pTGI (converted)
# How it was run: (§2)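 NCI 60-cell-line screen. Parameters were GI50 (50% net growth inhibition), TGI and LC50, each reported as –log molar concentration. Where an effect was not reached within the tested range, the highest tested concentration was used in the calculation.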
# BT-549 = assay: Antitumor activity against human BT549 cells; format: functional; details: for TGI: read-out: pTGI (converted); how it was run: as §1
# Jurkat [1] = assay: Induction of apoptosis in human Jurkat cells assessed as activation of caspase 9 after 24 hrs by flow cytometry; format: functional, cell-based
# How it was run: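 Jurkat cells were exposed (500 nM) for 24 h, then harvested and incubated in HBSS with cell-permeable FITC-DEVD-fmk (caspase-3) or FITC-[…]-fmk (caspase-9) for 1 h at 37 °C. After washing, cells were read by flow cytometry on FL-1. Results are fold increase over control.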
# Jurkat [2] = assay: Effect on mitochondrial dysfunction in human Jurkat cells assessed as decrease in 10-N-nonyl-acridine-orange fluorescence intensity after 24 hrs by flow cytometry; format: functional, cell-based
# How it was run: (§3)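 Jurkat cells after 24 h exposure were resuspended in HBSS with hydroethidine (2.5 µM, ROS) or NAO (100 nM, cardiolipin oxidation) for 30 min at 37 °C. Flow cytometry used 488 nm excitation, with emission at 585 nm (HE) or 530 nm (NAO). Mean ± SEM of three experiments.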
# EKVX = assay: Antitumor activity against human EKVX cells; format: functional; details: for TGI: read-out: pTGI (converted); how it was run: as §1
# CCRF-CEM [3] = assay: Growth inhibition of human vinblastine-resistant CEM cells after 72 hrs by MTT assay; format: functional
# How it was run: (§4)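 Growth inhibition by MTT after 72 h incubation. Resistant sublines: LoVoDoxo and MCF-7 MDR were kept in 0.1 µg/mL doxorubicin; CEMVbl-100 was selected against vinblastine. GI50 given as mean ± SEM of three independent experiments. Resistance index is resistant-line GI50 over parental GI50.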
# KM12 = assay: Antitumor activity against human KM12 cells; format: functional; details: for TGI: read-out: pTGI (converted); how it was run: as §1
# LoVo [4] = assay: Growth inhibition of human LoVo cells after 72 hrs by MTT assay; format: functional; how it was run: as §4
# CCRF-CEM [5] = assay: Growth inhibition of human CEM cells after 72 hrs by MTT assay; format: functional; how it was run: as §4
# Malme-3M = assay: Antitumor activity against human MALME3M cells; format: functional; details: for CC50: read-out: Log LC50 (the source's name) (converted); for TGI: read-out: pTGI (converted); how it was run: as §1
# Jurkat [6] = assay: Induction of apoptosis in human Jurkat cells after 24 hrs by flow cytometry; format: functional, cell-based
# How it was run: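 Jurkat cells after 24 h exposure were stained with Annexin V-FITC plus propidium iodide. Flow cytometry used 488 nm excitation, with emission filters at 525 and 585 nm.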
# PC-3 = assay: Antitumor activity against human PC3 cells; format: functional; details: for TGI: read-out: pTGI (converted); how it was run: as §1
# HCT-116 = assay: Antitumor activity against human HCT116 cells; format: functional; details: for TGI: read-out: pTGI (converted); how it was run: as §1
# COLO 205 = assay: Antitumor activity against human COLO205 cells; format: functional; details: for TGI: read-out: pTGI (converted); how it was run: as §1
# LOX IMVI = assay: Antitumor activity against human LOXIMVI cells; format: functional; details: for TGI: read-out: pTGI (converted); how it was run: as §1
# MDA-MB-435 = assay: Antitumor activity against human MDA-MB-435 cells; format: functional; details: for TGI: read-out: pTGI (converted); how it was run: as §1
# NCI-H23 = assay: Antitumor activity against human NCI-H23 cells; format: functional; details: for TGI: read-out: pTGI (converted); how it was run: as §1
# LoVo [7] = assay: Resistance index, Ratio of GI50 for human doxorubicin-resistant LoVo cells to GI50 for human LoVo cells; format: functional; how it was run: as §4
# T47D = assay: Antitumor activity against human T47D cells; format: functional; details: for TGI: read-out: pTGI (converted); how it was run: as §2
# HOP-92 = assay: Antitumor activity against human HOP92 cells; format: functional; details: for TGI: read-out: pTGI (converted); how it was run: as §1
# MOLT-4 = assay: Antitumor activity against human MOLT4 cells; format: functional; details: for TGI: read-out: pTGI (converted); how it was run: as §1
# Jurkat [8] = assay: Cell cycle arrest in human Jurkat cells assessed as accumulation at S phase at 500 nM after 24 hrs by flow cytometry; format: functional
# How it was run: (§5)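 Exponentially growing Jurkat cells (5 × 105) were exposed to compound for 24 h. Cells were then fixed in ice-cold 70% ethanol, lysed with RNase A-containing buffer and stained with propidium iodide. DNA-content histograms from flow cytometry gave G1, S and G2/M fractions.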
# SR = assay: Antitumor activity against human SR cells; format: functional; details: for TGI: read-out: pTGI (converted); how it was run: as §2
# Jurkat [9] = assay: Effect on mitochondrial dysfunction in human Jurkat cells assessed as induction of ROS production after 24 hrs by flow cytometry; format: functional, cell-based; how it was run: as §3
# M14 = assay: Antitumor activity against human M14 cells; format: functional; details: for CC50: read-out: Log LC50 (the source's name) (converted); for TGI: read-out: pTGI (converted); how it was run: as §1
# Jurkat [10] = assay: Cell cycle arrest in human Jurkat cells assessed as accumulation at S phase at 125 nM after 24 hrs by flow cytometry; format: functional; how it was run: as §5
# HCC 2998 = assay: Antitumor activity against human HCC2998 cells; format: functional; details: for TGI: read-out: pTGI (converted); how it was run: as §1
# DU-145 = assay: Antitumor activity against human DU145 cells; format: functional; details: for CC50: Homo sapiens, DU-145, read-out: Log LC50 (the source's name) (converted); how it was run: as §1
# SK-MEL-5 = assay: Antitumor activity against human SKMEL5 cells; format: functional; details: for TGI: read-out: pTGI (converted); how it was run: as §1
smiles,measurement,setting,value
COc1ccc2c(c1)[nH]c(=O)c1c3ccccc3cn21,Activity,MCF7,0%
same,Activity,NCI-H460,0%
same,GI50,NCI/ADR-RES,0.0214 µM
same,LC50,NCI/ADR-RES,10 µM
same,TGI,NCI/ADR-RES,0.0575 µM
same,GI50,HCT-15,0.0263 µM
same,CC50,HCT-15,4.57 µM
same,TGI,HCT-15,1.15 µM
same,GI50,U-251,0.0437 µM
same,CC50,U-251,5.01 µM
same,TGI,U-251,1.51 µM
same,GI50,BT-549,0.055 µM
same,LC50 (50% net cell kill),BT-549,6.31 µM
same,TGI,BT-549,2.04 µM
same,Activity,Jurkat [1],Active
same,Activity,Jurkat [2],Active
same,GI50,EKVX,0.0912 µM
same,LC50 (50% net cell kill),EKVX,> 100 µM
same,TGI,EKVX,29.5 µM
same,GI50,CCRF-CEM [3],0.02 µM
same,GI50,KM12,0.0331 µM
same,LC50 (50% net cell death),KM12,6.03 µM
same,TGI,KM12,1.51 µM
same,GI50,LoVo [4],0.13 µM
same,GI50,CCRF-CEM [5],0.02 µM
same,GI50,Malme-3M,0.01 µM
same,CC50,Malme-3M,8.51 µM
same,TGI,Malme-3M,3.39 µM
same,Activity,Jurkat [6],Dose-dependent effect
same,GI50,PC-3,0.0372 µM
same,LC50 (50% net cell death),PC-3,> 100 µM
same,TGI,PC-3,2.57 µM
same,GI50,HCT-116,0.0398 µM
same,LC50,HCT-116,4.47 µM
same,TGI,HCT-116,1.32 µM
same,GI50,COLO 205,0.0407 µM
same,LC50,COLO 205,5.75 µM
same,TGI,COLO 205,1.15 µM
same,GI50,LOX IMVI,0.0708 µM
same,LC50 (50% net cell kill),LOX IMVI,4.47 µM
same,TGI,LOX IMVI,1.78 µM
same,GI50,MDA-MB-435,0.00407 µM
same,LC50 (50% net cell death),MDA-MB-435,> 100 µM
same,TGI,MDA-MB-435,0.0209 µM
same,GI50,NCI-H23,0.0427 µM
same,LC50 (50% net cell kill),NCI-H23,> 100 µM
same,TGI,NCI-H23,3.39 µM
same,RatioGI50,LoVo [7],1
same,GI50,T47D,0.0479 µM
same,LC50,T47D,> 100 µM
same,TGI,T47D,4.57 µM
same,GI50,HOP-92,1 µM
same,LC50,HOP-92,39.8 µM
same,TGI,HOP-92,15.8 µM
same,GI50,MOLT-4,0.0776 µM
same,LC50,MOLT-4,75.9 µM
same,TGI,MOLT-4,2.14 µM
same,Activity,Jurkat [8],49.1%
same,GI50,SR,0.01 µM
same,LC50,SR,75.9 µM
same,TGI,SR,2.04 µM
same,Activity,Jurkat [9],Active
same,GI50,M14,0.01 µM
same,CC50,M14,3.63 µM
same,TGI,M14,12.9 µM
same,Activity,Jurkat [10],38.6%
same,GI50,HCC 2998,0.0182 µM
same,LC50,HCC 2998,0.501 µM
same,TGI,HCC 2998,0.049 µM
same,CC50,DU-145,4.27 µM
same,GI50,SK-MEL-5,0.0282 µM
same,LC50,SK-MEL-5,3.47 µM
same,TGI,SK-MEL-5,1.17 µM
Cc1cc2[nH]c(=O)c3c4ccccc4cn3c2cc1C,Activity,MCF7,0%
same,Activity,NCI-H460,0%
same,GI50,NCI/ADR-RES,13.5 µM
same,LC50,NCI/ADR-RES,74.1 µM
same,TGI,NCI/ADR-RES,31.6 µM
same,GI50,HCT-15,6.17 µM
same,CC50,HCT-15,61.7 µM
same,TGI,HCT-15,21.9 µM
same,GI50,U-251,4.07 µM
same,CC50,U-251,47.9 µM
same,TGI,U-251,14.1 µM
same,GI50,BT-549,19.5 µM
same,LC50 (50% net cell kill),BT-549,85.1 µM
same,TGI,BT-549,40.7 µM
same,GI50,EKVX,13.5 µM
same,LC50 (50% net cell kill),EKVX,75.9 µM
same,TGI,EKVX,31.6 µM
same,GI50,CCRF-CEM [3],15.1 µM
same,GI50,KM12,7.08 µM
same,LC50 (50% net cell death),KM12,52.5 µM
same,TGI,KM12,21.4 µM
same,GI50,CCRF-CEM [5],15.5 µM
same,GI50,Malme-3M,22.4 µM
same,CC50,Malme-3M,63.1 µM
same,TGI,Malme-3M,37.2 µM
same,GI50,PC-3,12 µM
same,LC50 (50% net cell death),PC-3,53.7 µM
same,TGI,PC-3,25.7 µM
same,GI50,HCT-116,1.58 µM
same,LC50,HCT-116,6.17 µM
same,TGI,HCT-116,3.09 µM
same,GI50,COLO 205,15.1 µM
same,LC50,COLO 205,> 100 µM
same,TGI,COLO 205,> 100 µM
same,GI50,LOX IMVI,2.04 µM
same,LC50 (50% net cell kill),LOX IMVI,7.94 µM
same,TGI,LOX IMVI,3.98 µM
same,GI50,MDA-MB-435,6.03 µM
same,LC50 (50% net cell death),MDA-MB-435,50.1 µM
same,TGI,MDA-MB-435,20 µM
same,GI50,NCI-H23,14.8 µM
same,LC50 (50% net cell kill),NCI-H23,69.2 µM
same,TGI,NCI-H23,32.4 µM
same,GI50,T47D,15.5 µM
same,LC50,T47D,> 100 µM
same,TGI,T47D,50.1 µM
same,GI50,HOP-92,15.5 µM
same,LC50,HOP-92,58.9 µM
same,TGI,HOP-92,30.2 µM
same,GI50,MOLT-4,5.62 µM
same,LC50,MOLT-4,70.8 µM
same,TGI,MOLT-4,19.5 µM
same,GI50,SR,2.57 µM
same,LC50,SR,49 µM
same,TGI,SR,5.75 µM
same,GI50,M14,13.5 µM
same,CC50,M14,52.5 µM
same,TGI,M14,26.9 µM
same,GI50,HCC 2998,4.07 µM
same,LC50,HCC 2998,50.1 µM
same,TGI,HCC 2998,16.6 µM
same,GI50,DU-145,13.8 µM and 30.2 µM
same,CC50,DU-145,64.6 µM
same,GI50,SK-MEL-5,13.5 µM
same,LC50,SK-MEL-5,64.6 µM
same,TGI,SK-MEL-5,29.5 µM
